One block for each molecule: values may come before it.
Legend:
[1] = tested on: xanthine oxidase; test: Half life for the nitro group loss in xanthine oxidase enzyme assay in 0.2%DMF at 0.1 mM; type: ADME
Method in brief: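 Anaerobic assay in argon-purged, septum-sealed cuvette: 100 µM nitro compound, 4 mM hypoxanthine, 0.2 units/mL bovine milk xanthine oxidase, 0.1 M phosphate/EDTA pH 7.4, 0.2% DMF final. Nitro absorbance at 326 nm read every 5 min and converted to concentration. Half-life taken from plots of log[% remaining] vs time.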

[2] = tested on: xanthine oxidase; test: (§1) Half life for the nitro group loss in xanthine oxidase enzyme assay in 5%DMF at 0.1 mM
[3] = biological target: Xanthine dehydrogenase/oxidase (Bos taurus, UniProt P80457); test: Reaction rate was evaluated for the compound with hypoxanthine as reducing substrate in 5% DMF expressed as nM/min/unit XOD
[4] = Half life for the nitro group loss in xanthine oxidase enzyme assay in 5 %DMF at 0.1 mM; No rection seen; type: ADME; settings: 100 µM
[5] = Half life for the nitro group loss in xanthime oxidase enzyme assay in 5%DMF with no enzyme control at 0.1 mM; No reaction seen; type: ADME; settings: 100 µM
[6] = as §1; type: ADME; settings: 100 µM
Method in brief: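 Nitro compound at 100 µM with 4 mM hypoxanthine and 0.2 units/mL cow milk xanthine oxidase, in 0.1 M phosphate/EDTA pH 7.4 containing 5% DMF. Solutions were argon-deoxygenated before the enzyme was injected by gas-tight syringe. Loss of the 326 nm nitroimidazole absorbance was followed by UV/vis, and the half-life derived from the time course.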

[7] = Half life for the nitro group loss in xanthime oxidase enzyme assay in 5%DMF with no hypoxanthine control at 0.1 mM; No reaction seen; type: ADME; settings: 100 µM

Chain of Xanthine dehydrogenase/oxidase (P80457 whole entry): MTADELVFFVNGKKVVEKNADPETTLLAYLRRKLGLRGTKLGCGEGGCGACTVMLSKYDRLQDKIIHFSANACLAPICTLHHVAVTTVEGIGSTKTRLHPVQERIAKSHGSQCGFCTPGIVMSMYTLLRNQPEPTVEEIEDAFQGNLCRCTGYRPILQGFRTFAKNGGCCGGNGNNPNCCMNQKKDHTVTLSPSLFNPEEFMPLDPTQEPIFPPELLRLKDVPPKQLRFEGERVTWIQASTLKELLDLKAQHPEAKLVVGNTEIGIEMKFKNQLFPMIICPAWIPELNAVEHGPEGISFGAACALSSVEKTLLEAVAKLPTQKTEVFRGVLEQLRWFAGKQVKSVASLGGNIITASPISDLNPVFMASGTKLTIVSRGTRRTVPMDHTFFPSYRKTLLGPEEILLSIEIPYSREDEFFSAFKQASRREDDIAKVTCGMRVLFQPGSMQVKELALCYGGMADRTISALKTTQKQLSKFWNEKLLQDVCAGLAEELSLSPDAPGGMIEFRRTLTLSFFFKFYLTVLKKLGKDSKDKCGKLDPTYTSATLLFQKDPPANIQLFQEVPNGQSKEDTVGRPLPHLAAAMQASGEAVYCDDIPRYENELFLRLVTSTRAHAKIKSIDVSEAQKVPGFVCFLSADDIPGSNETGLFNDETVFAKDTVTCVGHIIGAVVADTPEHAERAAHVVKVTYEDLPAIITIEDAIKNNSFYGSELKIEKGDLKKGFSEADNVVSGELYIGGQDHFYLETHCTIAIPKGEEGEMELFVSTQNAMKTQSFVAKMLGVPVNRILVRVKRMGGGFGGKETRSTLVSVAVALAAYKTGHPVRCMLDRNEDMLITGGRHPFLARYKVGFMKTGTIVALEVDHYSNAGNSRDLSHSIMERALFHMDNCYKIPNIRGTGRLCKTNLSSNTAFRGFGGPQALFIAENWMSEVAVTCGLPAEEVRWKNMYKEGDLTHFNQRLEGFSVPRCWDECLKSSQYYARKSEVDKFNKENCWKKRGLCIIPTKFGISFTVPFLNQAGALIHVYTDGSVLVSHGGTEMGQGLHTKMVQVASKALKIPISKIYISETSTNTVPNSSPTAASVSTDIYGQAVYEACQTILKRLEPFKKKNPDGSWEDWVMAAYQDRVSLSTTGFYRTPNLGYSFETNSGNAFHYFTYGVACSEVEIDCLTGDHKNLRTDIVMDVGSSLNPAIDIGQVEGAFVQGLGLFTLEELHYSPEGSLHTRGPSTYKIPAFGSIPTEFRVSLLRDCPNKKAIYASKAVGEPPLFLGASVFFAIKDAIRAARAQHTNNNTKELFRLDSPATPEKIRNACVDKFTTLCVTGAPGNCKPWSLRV

- half-life at 100 µM [1]: > 20 h
Molecule: Cc1ncc([N+](=O)[O-])n1CCO [METRONIDAZOLE]

- half-life at 100 µM [2]: 1 h
- Rate [3]: 3.7 nM min-1 (unit XOD)-1
Molecule: COCC(O)Cn1ccnc1[N+](=O)[O-] (stereo not drawn) [MISONIDAZOLE]

- T1/2 [4]: Not Active
Molecule: TCO(PNAO)

- T1/2 [5]: Not Active
- T1/2 [6]: 2 h
- Rate [3]: 1.5 nM min-1 (unit XOD)-1
- T1/2 [7]: Not Active
Molecule: TcO(PnA.O-1-(2-nitroimidazole))
